According to BindingDB's records for doi:10.1021/jm00042a007 (Merck Research Laboratories, 1994):
Bridge positions count the residues as written; N and C are the ends. Peptide text beside a SMILES is read from it.

Target: Integrin alpha-IIb/beta-3 (Homo sapiens, UniProt P08514+P05106)
Assay: Inhibition of platelet aggregation as the concentration necessary to inhibit the change in light.
Method in brief: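 Human gel-filtered platelets at 2 × 10^8/mL were mixed with 0.1 mg/mL human fibrinogen, 1 mM CaCl2 and compound, then aggregated with 10 µM ADP. Light transmittance was compared between control and treated samples.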

Integrin alpha-IIb/beta-3, sequence (P05106 27-788 limits assumed): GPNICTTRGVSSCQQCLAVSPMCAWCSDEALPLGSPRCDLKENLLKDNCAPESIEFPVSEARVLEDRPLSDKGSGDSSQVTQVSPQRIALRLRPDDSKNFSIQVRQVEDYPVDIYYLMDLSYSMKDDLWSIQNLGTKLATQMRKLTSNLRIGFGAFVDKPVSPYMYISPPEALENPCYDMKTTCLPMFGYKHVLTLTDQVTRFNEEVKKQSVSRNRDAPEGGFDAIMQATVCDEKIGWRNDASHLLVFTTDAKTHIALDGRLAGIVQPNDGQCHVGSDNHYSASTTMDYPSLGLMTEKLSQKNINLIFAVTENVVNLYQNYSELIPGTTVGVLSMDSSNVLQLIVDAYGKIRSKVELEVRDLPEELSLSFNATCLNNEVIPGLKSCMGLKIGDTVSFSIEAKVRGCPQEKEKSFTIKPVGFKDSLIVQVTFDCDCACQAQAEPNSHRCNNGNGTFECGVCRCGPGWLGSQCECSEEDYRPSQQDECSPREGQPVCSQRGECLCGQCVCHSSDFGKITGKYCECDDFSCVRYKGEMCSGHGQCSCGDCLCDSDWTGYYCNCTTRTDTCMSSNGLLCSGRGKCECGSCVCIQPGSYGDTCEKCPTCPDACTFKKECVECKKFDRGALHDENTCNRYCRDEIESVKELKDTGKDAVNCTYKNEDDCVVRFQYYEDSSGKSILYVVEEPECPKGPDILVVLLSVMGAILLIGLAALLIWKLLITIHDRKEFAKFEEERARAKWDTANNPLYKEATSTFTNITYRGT
Integrin alpha-IIb/beta-3, sequence (P08514 32-887 limits assumed): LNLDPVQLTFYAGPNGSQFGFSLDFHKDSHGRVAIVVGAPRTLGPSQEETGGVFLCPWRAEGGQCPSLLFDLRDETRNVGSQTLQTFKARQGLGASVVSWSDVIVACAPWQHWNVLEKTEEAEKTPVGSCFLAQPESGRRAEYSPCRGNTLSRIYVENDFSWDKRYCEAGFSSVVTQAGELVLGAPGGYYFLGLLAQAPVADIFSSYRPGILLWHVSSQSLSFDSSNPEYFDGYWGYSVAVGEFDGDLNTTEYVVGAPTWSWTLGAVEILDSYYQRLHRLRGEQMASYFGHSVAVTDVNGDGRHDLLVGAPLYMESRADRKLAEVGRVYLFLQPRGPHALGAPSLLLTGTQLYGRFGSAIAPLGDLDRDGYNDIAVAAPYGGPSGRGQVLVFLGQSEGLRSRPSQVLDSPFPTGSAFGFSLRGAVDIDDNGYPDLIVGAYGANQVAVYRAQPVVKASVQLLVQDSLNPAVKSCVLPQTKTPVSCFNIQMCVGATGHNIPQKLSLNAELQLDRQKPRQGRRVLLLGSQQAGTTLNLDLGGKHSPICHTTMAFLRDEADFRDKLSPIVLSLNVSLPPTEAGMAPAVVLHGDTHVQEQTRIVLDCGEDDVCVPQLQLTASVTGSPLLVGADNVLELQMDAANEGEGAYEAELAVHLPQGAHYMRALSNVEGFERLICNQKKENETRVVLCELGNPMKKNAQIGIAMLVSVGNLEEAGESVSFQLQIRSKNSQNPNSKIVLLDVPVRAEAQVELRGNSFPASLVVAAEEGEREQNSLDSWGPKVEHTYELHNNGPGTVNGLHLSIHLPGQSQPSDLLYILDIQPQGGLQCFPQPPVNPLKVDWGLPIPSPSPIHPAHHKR
Integrin alpha-IIb/beta-3, sequence (P08514 891-1039 limits assumed): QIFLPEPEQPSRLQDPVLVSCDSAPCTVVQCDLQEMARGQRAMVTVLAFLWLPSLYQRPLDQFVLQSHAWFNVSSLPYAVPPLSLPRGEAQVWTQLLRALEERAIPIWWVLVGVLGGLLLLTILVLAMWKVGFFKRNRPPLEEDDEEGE

| Compound | IC50 [µM] |
| --- | --- |
| CC(=O)N[C@H]1CSSC[C@@H](C(=O)O)NC(=O)[C@H](CC(=O)O)NC(=O)CNC(=O)[C@H](CCCNC(=N)N)NC1=O [(4S,7R,13R,16S)-16-Acetylamino-7-carboxymethyl-13-(3-guanidino-propyl)-6,9,12,15-tetraoxo-1,2-dithia-5,8,11,14-tetraaza-cycloheptadecane-4-carboxylic acid] (Ac-CRGDC-OH; disulfide 1-5) | 0.68 |
| O=C(O)[C@H](Cc1ccc(OCCCCC2CCNCC2)cc1)NS(=O)(=O)CCc1ccccc1 [(S)-2-(2-Phenyl-ethanesulfonylamino)-3-[4-(4-piperidin-4-yl-butoxy)-phenyl]-propionic acid] | 0.029 |
| O=C(CCc1ccccc1)N[C@@H](Cc1ccc(OCCCCC2CCNCC2)cc1)C(=O)O [(S)-2-(3-Phenyl-propionylamino)-3-[4-(4-piperidin-4-yl-butoxy)-phenyl]-propionic acid] | 0.1 |
| O=C(O)[C@H](Cc1ccc(OCCCCC2CCNCC2)cc1)NS(=O)(=O)/C=C/c1ccccc1 [(S)-2-((E)-2-Phenyl-ethenesulfonylamino)-3-[4-(4-piperidin-4-yl-butoxy)-phenyl]-propionic acid] | 0.043 |
| CC(=O)N[C@@H](Cc1ccc(OCCCCC2CCNCC2)cc1)C(=O)O [(S)-2-Acetylamino-3-[4-(4-piperidin-4-yl-butoxy)-phenyl]-propionic acid] | 0.5 |
| O=C(O)[C@H](Cc1ccc(OCCCCC2CCNCC2)cc1)NS(=O)(=O)c1ccccc1 [(S)-2-Benzenesulfonylamino-3-[4-(4-piperidin-4-yl-butoxy)-phenyl]-propionic acid] | 0.018 |
| O=C(N[C@@H](Cc1ccc(OCCCCN2CCNCC2)cc1)C(=O)O)OCc1ccccc1 [(S)-2-Benzyloxycarbonylamino-3-[4-(4-piperazin-1-yl-butoxy)-phenyl]-propionic acid] | 0.5 |
| CS(=O)(=O)N[C@@H](Cc1ccc(OCCCCC2CCNCC2)cc1)C(=O)O [(S)-2-Methanesulfonylamino-3-[4-(4-piperidin-4-yl-butoxy)-phenyl]-propionic acid] | 0.063 |
| CCCCC(=O)N[C@@H](Cc1ccc(OCCCCC2CCNCC2)cc1)C(=O)O [(S)-2-Pentanoylamino-3-[4-(4-piperidin-4-yl-butoxy)-phenyl]-propionic acid] | 0.047 |
| CCCCS(=O)(=O)N[C@H](CC(=O)O)Cc1ccc(OCCCCC2CCNCC2)cc1 [(S)-3-(Butane-1-sulfonylamino)-4-[4-(4-piperidin-4-yl-butoxy)-phenyl]-butyric acid] | 0.14 |
| CCCS(=O)(=O)N[C@@H](Cc1ccc(OCCCCC2CCNCC2)cc1)C(=O)O [(S)-3-[4-(4-Piperidin-4-yl-butoxy)-phenyl]-2-(propane-1-sulfonylamino)-propionic acid] | 0.023 |
| O=C(O)[C@H](Cc1ccc(OCCCCC2CCNCC2)cc1)NS(=O)(=O)c1cccs1 [(S)-3-[4-(4-Piperidin-4-yl-butoxy)-phenyl]-2-(thiophene-2-sulfonylamino)-propionic acid] | 0.015 |
| CCC(=O)N[C@@H](Cc1ccc(OCCCCC2CCNCC2)cc1)C(=O)O [(S)-3-[4-(4-Piperidin-4-yl-butoxy)-phenyl]-2-propionylamino-propionic acid] | 0.105 |

Results, then the compound that gave them:

| IC50 [µM] | Compound |
| --- | --- |
| 5 | CCCCCC(=O)N[C@@H](Cc1ccc(OCCCCCCN)cc1)C(=O)O |
| 1.9 | NCCCCCCOc1ccc(C[C@H](NS(=O)(=O)Cc2ccccc2)C(=O)O)cc1 |
| > 1000 | O=C(N[C@@H](Cc1ccc(OCCCc2ccccc2)cc1)C(=O)O)OCc1ccccc1 |
| 1.7 | N=C(N)NCCC[C@H](N)C(=O)NCC(=O)N[C@@H](CC(=O)O)C(=O)N[C@@H](Cc1c[nH]c2ccccc12)C(=O)O [2-[1-[1-amino-4-amino(imino)methylamino-(1S)-butylcarboxamidomethylcarboxamido]-2-carboxy-(1S)-ethylcarboxamido]-3-(1H-3-indolyl)-(2S)-propanoic acid] (H-RGDW-OH) |
| 38 | NCCCCCCCCOc1ccc(C[C@H](NC(=O)OCc2ccccc2)C(=O)O)cc1 [3-[4-(8-Amino-octyloxy)-phenyl]-2-benzyloxycarbonylamino-propionic acid] |
| 18 | CC(=O)N[C@@H](Cc1ccc(OCCCCCCN)cc1)C(=O)O [(S)-2-Acetylamino-3-[4-(6-amino-hexyloxy)-phenyl]-propionic acid] |
| 6.2 | O=C(N[C@@H](Cc1ccc(OCCCC2CCNCC2)cc1)C(=O)O)OCc1ccccc1 [(S)-2-Benzyloxycarbonylamino-3-[4-(3-piperidin-4-yl-propoxy)-phenyl]-propionic acid] |
| 28 | CC(C)(C)NCCCOc1ccc(C[C@H](NC(=O)OCc2ccccc2)C(=O)O)cc1 [(S)-2-Benzyloxycarbonylamino-3-[4-(3-tert-butylamino-propoxy)-phenyl]-propionic acid] |
| 1.1 | O=C(N[C@@H](Cc1ccc(OCCCCCN2CCNCC2)cc1)C(=O)O)OCc1ccccc1 [(S)-2-Benzyloxycarbonylamino-3-[4-(5-piperazin-1-yl-pentyloxy)-phenyl]-propionic acid] |
| 0.24 | O=C(N[C@@H](Cc1ccc(OC/C=C/CC2CCNCC2)cc1)C(=O)O)OCc1ccccc1 [(S)-2-Benzyloxycarbonylamino-3-[4-((E)-4-piperidin-4-yl-but-2-enyloxy)-phenyl]-propionic acid] |
| > 100 | CC(C)(C)CC(C)(C)NCCCOc1ccc(C[C@H](NC(=O)OCc2ccccc2)C(=O)O)cc1 [(S)-2-Benzyloxycarbonylamino-3-{4-[3-(1,1,3,3-tetramethyl-butylamino)-propoxy]-phenyl}-propionic acid] |
| 5.2 | CN1CCN(CCCOc2ccc(C[C@H](NC(=O)OCc3ccccc3)C(=O)O)cc2)CC1 [(S)-2-Benzyloxycarbonylamino-3-{4-[3-(4-methyl-piperazin-1-yl)-propoxy]-phenyl}-propionic acid] |
| 0.6 | CCCCS(=O)(=O)N[C@H](CC(=O)O)Cc1ccc(OCCCC2CCNCC2)cc1 [(S)-3-(Butane-1-sulfonylamino)-4-[4-(3-piperidin-4-yl-propoxy)-phenyl]-butyric acid] |
| 10 | NCCCCCCOc1ccc(C[C@H](NC(=O)c2ccccc2)C(=O)O)cc1 [(S)-3-[4-(6-Amino-hexyloxy)-phenyl]-2-benzoylamino-propionic acid] |
| 5.7 | CCCC(=O)N[C@@H](Cc1ccc(OCCCCCCN)cc1)C(=O)O [(S)-3-[4-(6-Amino-hexyloxy)-phenyl]-2-butyrylamino-propionic acid] |
